Results on four compounds are retold here after ChEMBL document CHEMBL5620402, “Development of submicromolar 17β-HSD10 inhibitors and their in vitro and in vivo evaluation” (Eur J Med Chem, 2023).

The nature of data set [1]: Dissociation constant, pKa of compound using buffers of given pH (range from 3.0 to 11.5) by UV-VIS spectrophotometry. The class given is physicochemical. The method, boiled down:
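Compound (10 μL of 1 mg/mL) was put into 490 μL of buffers spanning pH 3.0–11.5 in 0.5-unit steps. UV spectra were scanned at 200–400 nm and 20 °C. pKa was fitted from the sigmoidal absorbance of the dissociated form versus pH.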

Data set [2] in a line: Aqueous solubility, logS of the compound at pH 7.4 phosphate buffer by nephelometry assay. It is filed as physicochemical. In short, it runs like this:
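Nephelometry of compound suspensions in phosphate buffer pH 7.4. Stock was 160 μg/mL, sonicated and auto-diluted over 0–160 μg/mL, with higher stocks (640 μg/mL, 2.54 mg/mL) used if needed. Wells were shaken 30 s and laser-scanned. Solubility was derived by segmental linear regression.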

In data set [3] the target is T1, Citrate synthase, mitochondrial (Sus scrofa) (UniProt P00889).
T1 sequence (whole entry): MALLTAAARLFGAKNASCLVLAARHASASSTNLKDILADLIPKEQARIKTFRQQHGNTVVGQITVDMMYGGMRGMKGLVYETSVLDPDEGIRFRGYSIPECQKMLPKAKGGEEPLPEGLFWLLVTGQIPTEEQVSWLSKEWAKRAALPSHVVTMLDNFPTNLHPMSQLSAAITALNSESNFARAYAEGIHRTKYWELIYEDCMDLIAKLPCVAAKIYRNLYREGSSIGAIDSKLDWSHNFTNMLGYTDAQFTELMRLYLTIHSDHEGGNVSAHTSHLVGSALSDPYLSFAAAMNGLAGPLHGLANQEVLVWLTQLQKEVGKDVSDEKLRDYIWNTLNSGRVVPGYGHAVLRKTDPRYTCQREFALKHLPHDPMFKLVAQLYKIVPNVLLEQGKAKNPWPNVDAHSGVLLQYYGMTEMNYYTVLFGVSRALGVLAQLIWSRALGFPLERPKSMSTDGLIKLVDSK
The experiment in a line: Inhibition of pig brain mitochondrial citrate synthase assessed as activity at 50 uM by DTNB method (reference value: 100 + /- 5.5%). Further details: scale not given: the % may be the effect or the level left; call rule not given here. The settings on record: Mitochondria.

The species named for data set [4] is Sus scrofa. The experiment in a line: Inhibition of pig brain mitochondrial Complex II and III assessed as antimycin A-sensitive rate of cytochrome c reduction upon addition of succinate by measuring activity by spectrophotometric ally method (reference value: 100 + /- 5.6%). The arrangement: scale not given: the % may be the effect or the level left. Particulars: Mitochondria.

Data set [5] has as its target T2, Amine oxidase [flavin-containing] B (Sus scrofa, UniProt Q6PLK3).
T2 sequence (Q6PLK3 whole entry): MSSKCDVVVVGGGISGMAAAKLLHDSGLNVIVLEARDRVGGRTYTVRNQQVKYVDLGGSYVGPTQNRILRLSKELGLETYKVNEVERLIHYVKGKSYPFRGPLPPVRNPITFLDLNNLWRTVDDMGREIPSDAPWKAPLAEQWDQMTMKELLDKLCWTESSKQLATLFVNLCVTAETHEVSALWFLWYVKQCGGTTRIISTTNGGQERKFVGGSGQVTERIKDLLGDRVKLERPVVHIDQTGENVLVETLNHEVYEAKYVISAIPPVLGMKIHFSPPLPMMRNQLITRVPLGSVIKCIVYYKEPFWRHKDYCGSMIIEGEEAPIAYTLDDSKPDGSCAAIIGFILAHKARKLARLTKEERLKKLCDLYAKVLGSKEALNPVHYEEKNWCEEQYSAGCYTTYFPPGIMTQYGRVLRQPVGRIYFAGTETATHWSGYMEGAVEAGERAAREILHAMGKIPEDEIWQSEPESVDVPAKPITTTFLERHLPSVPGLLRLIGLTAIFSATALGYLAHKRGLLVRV
The experiment in a line: Inhibition of pig brain mitochondrial MAO-B using [14C]PEA as substrate incubated for 60 mins by liquid scintillation counting analysis. The class given is mitochondria, Mitochondria. In short, it runs like this:
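Pig brain mitochondria were preincubated with drug at 5–7 concentrations (1–1000 μM) for 60 min at 37 °C. Radiolabelled substrate was then added: [3H]5-HT for MAO-A (20 min) or [14C]PEA for MAO-B (1 min). The aldehyde product was counted by liquid scintillation. IC50 came from four-parameter logistic fits; mean ± SE of ≥2 runs.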

Data set [6] in a line: Inhibition of complex I linked mitochondrial respiration in isolated pig brain mitochondria by O2k respirometry. The arrangement: species or system Sus scrofa. In short, it runs like this:
(§1)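 Respirometry (Oxygraph-2k) of purified pig brain cortex mitochondria in state 3. Substrates were malate + pyruvate + ADP (Complex I) or ADP + rotenone + succinate (Complex II). One chamber was titrated with compound (10–20 concentrations, final 1.25–500 μM) and the other with DMSO; rates were expressed relative to DMSO. IC50 came from four-parameter logistic fits.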

The nature of data set [7]: Inhibition of complex II linked mitochondrial respiration in isolated pig brain mitochondria by O2k respirometry. The arrangement: species or system Sus scrofa. In short, it runs like this: as §1
The test system of data set [8] is HEK293. The experiment in a line: Cytotoxicity against human HEK293 cells assessed as change in ATP level at 1 uM measured after 48 hrs by CellTiter-Glo assay. It is filed as toxicity, cell-based. Particulars: hek293, 48 h. In short, it runs like this:
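HEK293 or SH-SY5Y cells in DMEM with 10% FBS, 2 mM glutamine and NEAA were seeded at 7,500 cells per well and grown 24 h. They were then exposed to 1 or 10 μM compound (final 1% DMSO) for 48 h. ATP was read by CellTiter-Glo luminescence after CellTox Green, normalised to 1% DMSO and 100 μM valinomycin controls. At least two experiments in tetraplicate.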

Data set [9] can be described thus: Tmax in male albino Wistar rat plasma at 60 mg/kg, po measured upto 1440 mins by HPLC-MS analysis. The class given is ADME, organism-based. The method, boiled down: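 Single oral gavage of a 16 mM solution (blunt needle via oesophagus into stomach) to male wild-type rats, in 10% NMP, 25% Kolliphor EL and 65% saline. Three animals were killed at each of 15 time points from 5 to 1440 min and exsanguinated. Plasma levels were measured by HPLC-MS. Non-compartmental analysis gave mean ± SE of three.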

The nature of data set [10]: AUC (0 to 1440 mins) in male albino Wistar rat plasma at 60 mg/kg, po measured upto 1440 mins by HPLC-MS analysis. The class given is ADME, organism-based. Particulars: in vivo, 24 h. The method, boiled down: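 Oral gavage via blunt needle into the stomach of male wild-type rats. Dose was 60 mg/kg from a 16 mM solution in 10% NMP, 25% Kolliphor EL and 65% saline. Rats were sacrificed at 15 time-points from 5 to 1440 min, 3 per point. Plasma and brain were analysed by HPLC-MS with non-compartmental analysis; values are mean ± SE of three.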

The compound `COc1ccc2nc(NC(=O)Nc3ccc(O)c(C(F)(F)F)c3)sc2c1` gave a pKa in data set [1] of 11.2. In data set [2], the logS0 was -4.48. Besides, the Activity was 92.7% in data set [3], 52.2% in data set [4] and “Non-Toxic” in [8]. The IC50 result in data set [5] was “Not Active”; in data set [6] it was 28 µM; in data set [7] it was 98 µM.

In turn, `NC(=O)c1ccc2nc(NC(=O)Nc3ccc(O)c(Cl)c3)sc2c1` returned a pKa in [1] of 9.35. In addition, in data set [2], the logS0 is -4.78. Moreover, the results for the Activity in data set [3], in data set [4] and in data set [8] were 94.4%, 99.7% and “Non-Toxic”, respectively. The IC50 stood at 84 µM in data set [5] (read-out: IC50) and 88 µM in data set [6].

Compound `O=C(Nc1ccc(O)c(Cl)c1)Nc1nc2ccc(C(=O)O)cc2s1` had a pKa in data set [1] of 9.75. For the same compound, the logS0 in data set [2] is listed as -4.36. Besides, the Activity is 100% in data set [3] and “Non-Toxic” in data set [8]. The IC50 in data set [5] (read-out: IC50) worked out at 81 µM; in data set [6] it was 93 µM; in [7] it was 260 µM. In addition, in data set [9], the time to peak (Tmax) is 25 min. The compound also registered an AUC in data set [10] of 212993 pmol·min.

In data set [1], `CC(=O)Nc1ccc2nc(NC(=O)Nc3ccc(O)c(Cl)c3)sc2c1` returned a pKa of 9.83. The compound also displayed a logS0 in [2] of -4.55. The Activity in data set [3] was 99.9%; in data set [4] it was 97.4%; in [8], “Non-Toxic”. Also, the IC50 in data set [5] (read-out: IC50) was 120 µM; in data set [6], 36.4 µM; in data set [7] it was 27 µM. Moreover, the Tmax in data set [9] is 35 min. Besides, in [10], the AUC was found to be 1431047 pmol·min.
